In ChEMBL document CHEMBL1141075, “4-Oxo-4,7-dihydrothieno[2,3-b]pyridines as non-nucleoside inhibitors of human cytomegalovirus and related herpesvirus polymerases” (J Med Chem, 2005):

Tests used:
[1] = biological target: T1, DNA polymerase catalytic subunit (Herpes simplex virus (type 1 / strain 17), UniProt P04293); assay: Inhibition of herpes simplex virus type 1 DNA polymerase (95 uL) activity in a solution containing […] HEPES (pH 7.5), incubation for 12 minutes at 26 degrees C; set-up: species or system Human alphaherpesvirus 1
T1 sequence (P04293 whole entry): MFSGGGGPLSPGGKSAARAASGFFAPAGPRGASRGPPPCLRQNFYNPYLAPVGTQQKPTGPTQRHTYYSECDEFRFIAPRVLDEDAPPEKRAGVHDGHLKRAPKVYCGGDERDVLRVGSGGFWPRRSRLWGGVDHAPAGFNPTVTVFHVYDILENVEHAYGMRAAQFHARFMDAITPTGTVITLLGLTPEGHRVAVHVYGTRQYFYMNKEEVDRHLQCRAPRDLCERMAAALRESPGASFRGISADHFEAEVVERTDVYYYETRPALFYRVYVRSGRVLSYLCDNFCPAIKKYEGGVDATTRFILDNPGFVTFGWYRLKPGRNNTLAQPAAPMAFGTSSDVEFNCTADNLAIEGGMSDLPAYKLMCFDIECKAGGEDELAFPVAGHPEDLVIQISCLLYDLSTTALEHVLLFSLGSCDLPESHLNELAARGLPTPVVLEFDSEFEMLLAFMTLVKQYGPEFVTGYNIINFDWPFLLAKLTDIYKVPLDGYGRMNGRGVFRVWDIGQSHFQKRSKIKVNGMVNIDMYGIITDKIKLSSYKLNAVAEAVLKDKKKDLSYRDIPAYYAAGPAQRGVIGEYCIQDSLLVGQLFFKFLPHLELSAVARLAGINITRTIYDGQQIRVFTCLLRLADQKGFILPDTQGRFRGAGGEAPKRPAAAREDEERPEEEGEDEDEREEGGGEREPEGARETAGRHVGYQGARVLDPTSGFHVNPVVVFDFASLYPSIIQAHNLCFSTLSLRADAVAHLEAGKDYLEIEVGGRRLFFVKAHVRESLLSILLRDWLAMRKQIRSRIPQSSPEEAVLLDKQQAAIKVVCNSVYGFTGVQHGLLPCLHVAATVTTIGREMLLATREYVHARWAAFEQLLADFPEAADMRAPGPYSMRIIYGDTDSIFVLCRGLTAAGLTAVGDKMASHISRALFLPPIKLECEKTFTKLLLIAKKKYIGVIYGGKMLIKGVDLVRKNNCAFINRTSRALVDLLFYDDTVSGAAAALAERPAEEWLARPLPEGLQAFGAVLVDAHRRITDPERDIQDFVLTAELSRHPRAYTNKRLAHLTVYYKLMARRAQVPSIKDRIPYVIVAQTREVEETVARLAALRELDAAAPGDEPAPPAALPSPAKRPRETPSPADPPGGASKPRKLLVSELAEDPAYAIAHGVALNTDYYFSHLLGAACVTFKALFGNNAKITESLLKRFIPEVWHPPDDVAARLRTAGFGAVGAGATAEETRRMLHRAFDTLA

[2] = biological target: T2, DNA polymerase catalytic subunit (Varicella-zoster virus (strain Dumas) (HHV-3) (Human herpesvirus 3), UniProt P09252); assay: Inhibition of Varicella-Zoster virus DNA polymerase (95 uL) activity in a solution containing […] HEPES (pH 7.5), incubation for 12 minutes at 26 degrees C; set-up: species or system Human alphaherpesvirus 3
T2 sequence (P09252 whole entry): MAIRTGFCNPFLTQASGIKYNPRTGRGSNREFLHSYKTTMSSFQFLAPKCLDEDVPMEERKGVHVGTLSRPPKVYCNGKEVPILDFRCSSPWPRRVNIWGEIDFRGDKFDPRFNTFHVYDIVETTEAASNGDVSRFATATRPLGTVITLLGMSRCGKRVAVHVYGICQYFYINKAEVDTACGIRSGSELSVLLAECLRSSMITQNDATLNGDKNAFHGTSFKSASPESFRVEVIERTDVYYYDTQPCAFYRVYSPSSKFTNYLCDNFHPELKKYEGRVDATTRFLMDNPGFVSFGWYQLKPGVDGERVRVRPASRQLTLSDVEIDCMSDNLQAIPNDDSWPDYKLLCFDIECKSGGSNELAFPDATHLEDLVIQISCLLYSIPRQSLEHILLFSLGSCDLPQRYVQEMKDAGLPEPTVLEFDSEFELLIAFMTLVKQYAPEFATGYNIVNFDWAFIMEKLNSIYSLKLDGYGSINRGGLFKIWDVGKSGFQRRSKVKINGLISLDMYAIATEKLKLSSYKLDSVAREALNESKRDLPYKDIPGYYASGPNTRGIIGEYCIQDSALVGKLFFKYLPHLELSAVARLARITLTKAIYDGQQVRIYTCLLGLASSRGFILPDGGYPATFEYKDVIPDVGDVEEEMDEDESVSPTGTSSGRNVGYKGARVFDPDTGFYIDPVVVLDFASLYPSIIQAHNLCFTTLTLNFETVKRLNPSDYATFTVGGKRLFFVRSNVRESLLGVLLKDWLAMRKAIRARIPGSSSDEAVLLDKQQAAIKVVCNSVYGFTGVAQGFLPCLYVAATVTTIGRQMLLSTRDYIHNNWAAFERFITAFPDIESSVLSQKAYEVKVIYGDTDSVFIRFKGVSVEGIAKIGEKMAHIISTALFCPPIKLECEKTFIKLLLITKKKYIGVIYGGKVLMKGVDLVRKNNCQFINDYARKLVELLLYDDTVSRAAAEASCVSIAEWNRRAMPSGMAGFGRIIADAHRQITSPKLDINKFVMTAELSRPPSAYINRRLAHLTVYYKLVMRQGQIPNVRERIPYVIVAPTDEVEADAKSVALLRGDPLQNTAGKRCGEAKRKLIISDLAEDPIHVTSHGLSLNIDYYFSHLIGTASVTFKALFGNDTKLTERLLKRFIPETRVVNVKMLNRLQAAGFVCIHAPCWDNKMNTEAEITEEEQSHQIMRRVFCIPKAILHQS

Vero [3] = assay: Antiviral activity against herpes simplex virus type 1 Patton(BWr) plaque forming unit grown on Human foreskin fibroblast cells upon incubation for 1 hour at 37 degrees C with compound dissolved in DMSO; format: functional, cell-based; settings: Chlorocebus sabaeus
How it was run: (§1)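 Plaque reduction: about 50 PFU added per well of a 24-well dish of the appropriate cells, 1 h at 37 °C, then the inoculum was replaced by drug-containing DMEM with 10% FBS and 0.8% carboxymethyl cellulose. DMSO stocks were 200-fold. Plates were held at 37 °C until plaques formed. Plaques were counted microscopically or after crystal violet stain. Percent inhibition was taken against the uninhibited control, with IC50 by linear regression.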

Vero [4] = assay: Antiviral activity against herpes simplex virus type 1 KOS (V823A) plaque forming unit grown on Human foreskin fibroblast cells upon incubation for 1 hour at 37 degrees C with compound dissolved in DMSO; format: functional, cell-based; settings: Chlorocebus sabaeus; how it was run: as §1
Vero [5] = assay: Antiviral activity against herpes simplex virus type 1 Patton (WT) plaque forming unit grown on Human foreskin fibroblast cells upon incubation for 1 hour at 37 degrees C with compound dissolved in DMSO; format: functional, cell-based; settings: Chlorocebus sabaeus; how it was run: as §1
HFF = assay: Antiviral activity against human cytomegalovirus Ad169 (V823A) plaque forming unit grown on Human foreskin fibroblast cells upon incubation for 1 hour at 37 degrees C with compound dissolved in DMSO; format: functional, cell-based, Human betaherpesvirus 5; how it was run: as §1

SMILES	IC50 [1]	IC50 [2]	IC50 (Vero [3])	IC50 (Vero [4])	IC50 (Vero [5])	IC50 (HFF)
Cn1cc(C(=O)NCc2ccc(Cl)cc2)c(=O)c2cc(CN3CCOCC3)ccc21	600 nM	–	–	–	–	–
O=C(NCc1ccc(Cl)cc1)c1cnc2ccc(CCCO)cc2c1O	300 nM	70 nM	–	–	–	–
Cn1cc(C(=O)NCc2ccc(Cl)cc2)c(=O)c2cc(CN3CCOCC3)sc21	–	770 nM	2500 nM	> 50000 nM	5400 nM	6200 nM
